Source: PubChem BioAssay (several laboratories)
Only some compounds are listed: those with a hit (about 1.4% of all), similar ones and a draw of the others.
FXIa inh = inhibitors of human coagulation factor XIa; P03951; purified FXIa, Boc-Glu-Ala-Arg-AMC fluorogenic substrate; inhibition, % at 5 µM; 220,000 compounds, 0.14% hits;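 active = inhibition of at least 40%; inactive = inhibition below 40%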;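 also: fluorescence of freed AMC excited at 355 nm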
FXIIa inh = blocks human coagulation factor XIIa protease activity; P00748; AID 800; inhibition, % at 5 µM; 220,000 compounds, 0.3% hits; purified FXIIa, Boc-QGR-AMC fluorogenic substrate, 2 h; in the data active = inhibition above about 40%
KLK5 inh = blocks human kallikrein 5 protease activity; 210,000 compounds, 0.59% hits; inhibition, % at 5 µM; Q9Y337; recombinant hK5, fluorogenic AMC substrate cleavage;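 active = inhibition of 40% or more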
Rce1 inhib = yeast Ras-converting enzyme inhibition; yeast membranes, quenched prenylated peptide cleavage fluorescence; calls only; Q03530; 290,000 compounds, 0.27% hits;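 active = fall in fluorescence gain of 50% or more versus controls, with final raw signal at or below 3038400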
Thrombin inh = thrombin (human) inhibition; P00734; alpha-thrombin, Boc-VPR-AMC fluorogenic substrate cleavage; inhibition, % at 5 µM; 220,000 compounds, 0.26% hits; AID 1046;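 active = inhibition at or above 40%; inactive = inhibition below 40%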
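Material: human alpha-thrombin enzyme / Medium: pH 7.5 Tris (50 mM) with NaCl 150 mM, Tween 20 0.05% / Compound: single-point dosing at 5 µM, 0.2% DMSO / Incubation: enzyme reaction carried out at room temperature / Detection: AMC fluorescence, 355/460 nm / Read-out basis: percent inhibition scaled between no-compound controls and no-enzyme blanks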
CTSL1 counter = counter-screen for PFM18AAP inhibitors: inhibitors of F. hepatica cathepsin L1; inhibition, % at 5.96 µM; 300,000 compounds, 0.49% hits; recombinant F. hepatica cathepsin L1, Z-Leu-Arg-MCA fluorescence;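 active = inhibition above the mean of all tested compounds plus 3 SD, set per screening campaign, cut at about 17% in these data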
A number is an active result; – = inactive; · = not tested or not shown; + = active, no number.

SMILES	FXIa inh	FXIIa inh	KLK5 inh	Rce1 inhib	Thrombin inh	CTSL1 counter
COc1ccc(S(=O)(=O)N2CCC(C(=O)Oc3ccc(C)cc3)CC2)cc1OC	·	·	·	–	·	–
Cc1nc(SCn2nnc3ccccc3c2=O)nc(C)c1C	–	–	–	–	–	–
CC(C)OC(=O)CN1C(=O)S/C(=C/c2ccc(N3CCCCC3)o2)C1=O	–	–	–	–	–	17.4
COc1ccccc1CNC(=O)CCS(=O)(=O)c1ccc(Cl)cc1	·	·	·	–	·	29
COc1ccc(CC(=O)Nc2ccccc2N2CCCCC2)cc1OC	–	–	112	–	–	–
COc1cc(C(=O)Nc2ccc3c(c2)OCCO3)ccc1OC(C)C	–	–	63	–	–	–
CS(=O)(=O)Nc1ccccc1C(=O)NCc1ccccc1Cl	–	–	·	+	–	–
Cc1cccc(/C=N/NC(=O)c2ccc(Br)cc2)c1	–	–	–	+	–	–
CCOCc1cc(CN2CCCC(CNC(=O)c3ccco3)C2)ccc1OC (stereo unspecified)	·	·	·	–	·	–
CCN(Cc1ccccc1)S(=O)(=O)c1ccc(C(=O)N(CCCN(C)C)c2nc3cc4c(cc3s2)OCO4)cc1	·	·	·	–	·	–
COc1cc(C(=O)OCCN2CCOCC2)cc(OC)c1OC	–	–	–	–	–	–
CCN(Cc1ccccc1)S(=O)(=O)c1ccc(OC)cc1	·	·	·	–	·	–
O=C(Nc1ccccc1)OC1CCCCc2cccnc21 (stereo unspecified)	–	–	–	–	–	–
CO/N=C/c1ccc(N2CCN(C(=O)c3cccc(C(F)(F)F)c3)CC2)c([N+](=O)[O-])c1	–	–	–	–	–	–
COc1ccc(C2N(c3ccccc3)CCN2c2ccccc2)cc1O	–	45.8	–	–	–	–
CC(C)C(=O)n1nc(-c2cccnc2)nc1NCc1cccs1	–	–	–	–	99.7	–
CC1Cc2cc(/C(O)=C3/C(=O)C(=O)N(CCCN4CCOCC4)C3c3ccc(C(C)C)cc3)ccc2O1 (stereo unspecified)	·	·	·	–	·	–
CCN(CC)CC(C)CNC(=O)C1(O)c2ccccc2NC(=O)N1c1ccc(Cl)c(Cl)c1 (stereo unspecified)	·	·	·	–	·	–
C=CCOc1ccc(C(=O)c2ccccc2)c(OCC(=O)NC2(C#N)CCCC2)c1	·	·	·	–	·	17.7
CCN=C1S/C(=C/c2ccc(-c3ccc(F)cc3)o2)C(=O)N1CC	·	·	·	–	·	17.7
CCC(=O)c1ccc(OCc2ccc(C(=O)OC)cc2)c(OC)c1	–	–	57.4	–	–	–
O=C(COC(=O)c1ccc([N+](=O)[O-])s1)NCc1ccccc1	–	–	–	–	–	57
O=C(NCc1ccccc1)C1=C[C@H](c2coc3ccccc3c2=O)C[C@H](OCCCCO)O1	–	–	–	–	–	–
CCc1cccc(Nc2cnn(C34C[C@@H]5C[C@@H](CC(CC(=O)O)(C5)C3)C4)c(=O)c2Cl)c1	–	–	–	–	–	–
CCOc1ncccc1C(=O)OCC(=O)Nc1ccc(C(C)C)cc1	–	–	–	–	–	–
SMILES	FXIa inh	FXIIa inh	KLK5 inh	Rce1 inhib	Thrombin inh	CTSL1 counter
O=CN1CCN(C(=O)c2ccc(-c3nc4ccccc4s3)s2)CC1	–	–	–	–	–	25.9
CC(C)(C)c1ccc(NC(=O)COC(=O)c2ccc([N+](=O)[O-])s2)cc1	–	–	–	·	–	–
O=c1cc(CSCc2ccc(Cl)cc2)[nH]c(=O)[nH]1	–	–	–	–	–	–
COc1cccc(N2CCN(c3ccc(N4C(=O)CCC4=O)cc3[N+](=O)[O-])CC2)c1	–	–	–	–	–	–
CC12CCC(C(=O)N3CCN(c4ccccc4)CC3)(CC1=O)C2(C)C (stereo unspecified)	–	–	54.3	–	–	–
Cc1ccc2c(c1)NC(=O)C(CC(=O)NCCCN1CCCCC1C)O2 (stereo unspecified)	–	–	47	–	–	–
COCCNC(=O)CC(NS(=O)(=O)c1ccc(C)cc1)c1ccco1 (stereo unspecified)	–	52	46	–	–	–
OCCNC(=S)NCc1ccccc1	–	–	–	–	–	–
Cc1c(C(=O)N2CCOCC2)sc2ncnc(N3CCc4ccccc4C3)c12	–	45	–	–	–	–
O=S(NC1CCCCC1)C12CC3CC(CC(C3)C1)C2 (stereo unspecified)	42	62	–	–	–	–
CC(C)(C#N)NC(=O)C1CCCN1S(=O)(=O)c1ccc2ccccc2c1 (stereo unspecified)	·	·	·	·	·	–
